In brackets after ≈: the same amount, converted by molar mass.
Experiments:
[1] = Metabolic stability in human liver microsome assessed as elimination half life at 0.1 uM in presence of NADPH incubated upto 60 mins by LC-MS/MS analysis; format: ADME; details: liver microsomes, read-out: beta t1/2
Summary of the method: (§1)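 Compound at 0.1 μM final, in 0.01% DMSO with 0.005% BSA. Incubated with rat or human liver microsomes at 0.33 mg/mL in 0.1 M Tris-HCl, pH 7.4, with 5 mM MgCl₂ and 1 mM NADPH, at 37 °C. Samples at 0, 7, 17, 30 and 60 min quenched with cold methanol and analysed by LC-MS/MS. Half-life, Cl_int and MF% derived as previously described.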

Pseudomonas aeruginosa [2] = test: Antibacterial activity against wild type Pseudomonas aeruginosa ATCC 27853 assessed as reduction in bacterial growth incubated for 18 to 20 hrs by CLSI based microdilution method; format: functional; details: time 18-20 hrs
Summary of the method: (§2)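 CLSI broth microdilution. Compounds in DMSO (levofloxacin and meropenem in water), serial twofold dilutions in broth, 64 to 0.008 μg/mL. […] Results reported as MIC ranges across strains.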

Klebsiella pneumoniae [3] = test: Antibacterial activity agains wild type Klebsiella pneumoniae ATCC BAA-2470 assessed as reduction in bacterial growth incubated for 18 to 20 hrs by CLSI based microdilution method; format: functional; details: time 18-20 hrs
Summary of the method: (§3)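 Broth microdilution per CLSI. Compounds dissolved in DMSO (levofloxacin and meropenem in water) as 64 μg/mL stock, then serial twofold dilutions in broth giving 64 to 0.008 μg/mL. […] Clinical isolates tested as several strains per group; racemic GP-1 served as positive control; values given as MIC ranges.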

Escherichia coli [4] = test: Antibacterial activity against multidrug resistant wild type Escherichia coli NCTC 13353 assessed as reduction in bacterial growth incubated for 18 to 20 hrs by CLSI based microdilution method; format: functional; details: time 18-20 hrs; summary of the method: as §3
[5] = Elimination half life in Sprague-Dawley rat at 5 mg/kg, iv measured upto 24 hrs by LC-MS/MS analysis; format: ADME, organism-based; details: in vivo, read-out: beta t1/2 (converted)
Summary of the method: (§4)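 Male Sprague-Dawley rats, n = 3 per group, single intravenous dose. For 4 mg/kg: 180–280 g rats, vehicle 5% DMSO + 5% EtOH + 40% PEG300 + 50% saline, blood from the retrobulbar vein at 0.05–24 h. For 5 and 20 mg/kg: 180–300 g rats, vehicle 5% DMSO + 5% solutol + 90% saline, sampled at 0.083–24 h. Plasma quantified by LC/MS/MS. Parameters from mean plasma concentration by noncompartmental analysis; values are mean ± standard deviation.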

[6] = Metabolic stability in human liver microsome assessed as intrinsic clearance at 0.1 uM in presence of NADPH incubated upto 60 mins by LC-MS/MS analysis; format: ADME; details: microsomes, 1 h; summary of the method: as §1
[7] = Clearance in Sprague-Dawley rat at 5 mg/kg, iv measured upto 24 hrs by LC-MS/MS analysis; format: ADME, organism-based; details: in vivo; summary of the method: as §4
Escherichia coli [8] = test: Antibacterial activity against ESBL-producing multidrug resistant Escherichia coli assessed as reduction in bacterial growth incubated for 18 to 20 hrs by CLSI based microdilution method; format: functional; details: time 18-20 hrs; summary of the method: as §3
[9] = Metabolic stability in rat liver microsome assessed as intrinsic clearance at 0.1 uM in presence of NADPH incubated upto 60 mins by LC-MS/MS analysis; format: ADME; details: microsomes, 1 h; summary of the method: as §1
Klebsiella pneumoniae [10] = test: Antibacterial activity agains wild type Klebsiella pneumoniae ATCC BAA-1705 assessed as reduction in bacterial growth incubated for 18 to 20 hrs by CLSI based microdilution method; format: functional; details: time 18-20 hrs; summary of the method: as §2
[11] = Metabolic stability in rat liver microsome assessed as metabolic bioavailability at 0.1 uM in presence of NADPH incubated upto 60 mins by LC-MS/MS analysis; format: ADME; details: liver microsomes; summary of the method: as §1
[12] = Metabolic stability in human liver microsome assessed as metabolic bioavailability at 0.1 uM in presence of NADPH incubated upto 60 mins by LC-MS/MS analysis; format: ADME; details: liver microsomes; summary of the method: as §1
Escherichia coli [13] = test: Antibacterial activity against multidrug resistant wild type Escherichia coli ATCC BAA-2340 assessed as reduction in bacterial growth incubated for 18 to 20 hrs by CLSI based microdilution method; format: functional; details: time 18-20 hrs; summary of the method: as §3
Acinetobacter baumannii [14] = test: Antibacterial activity agains OXA23-producing multidrug resistant Acinetobacter baumannii assessed as reduction in bacterial growth incubated for 18 to 20 hrs by CLSI based microdilution method; format: functional; details: time 18-20 hrs; summary of the method: as §3
Pseudomonas aeruginosa [15] = test: Antibacterial activity against IMP4-producing multidrug resistant Pseudomonas aeruginosa assessed as reduction in bacterial growth incubated for 18 to 20 hrs by CLSI based microdilution method; format: functional; details: time 18-20 hrs; summary of the method: as §3
[16] = Metabolic stability in rat liver microsome assessed as elimination half life at 0.1 uM in presence of NADPH incubated upto 60 mins by LC-MS/MS analysis; format: ADME; details: liver microsomes, read-out: beta t1/2; summary of the method: as §1
[17] = MRT in Sprague-Dawley rat at 5 mg/kg, iv measured upto 24 hrs by LC-MS/MS analysis; format: ADME, organism-based; details: in vivo; summary of the method: as §4
[18] = Volume of distribution at the steady state in Sprague-Dawley rat at 5 mg/kg, iv measured upto 24 hrs by LC-MS/MS analysis; format: ADME, organism-based; details: in vivo, read-out: Vdss; summary of the method: as §4
Klebsiella pneumoniae [19] = test: Antibacterial activity against KPC2-producing multidrug resistant Klebsiella pneumoniae assessed as reduction in bacterial growth incubated for 18 to 20 hrs by CLSI based microdilution method; format: functional; details: time 18-20 hrs; summary of the method: as §3
Acinetobacter baumannii [20] = test: Antibacterial activity against wild type Acinetobacter baumannii NCTC 13304 assessed as reduction in bacterial growth incubated for 18 to 20 hrs by CLSI based microdilution method; format: functional; details: time 18-20 hrs; summary of the method: as §3
[21] = AUC (0 to infinity) in Sprague-Dawley rat at 5 mg/kg, iv measured upto 24 hrs by LC-MS/MS analysis; format: ADME, organism-based; design: time < 24 hrs, dose 5 mg/kg, route iv; details: in vivo; summary of the method: as §4

SMILES | MIC (Pseudomonas aeruginosa [2]) [µg/mL] | MIC (Klebsiella pneumoniae [3]) [µg/mL] | MIC (Escherichia coli [4]) [µg/mL] | half-life [5] [h] | clearance [7] [mL/min/kg] | MIC (Escherichia coli [8]) [µg/mL] | MIC (Klebsiella pneumoniae [10]) [µg/mL] | MIC (Escherichia coli [13]) [µg/mL] | MIC (Acinetobacter baumannii [14]) [µg/mL] | MIC (Pseudomonas aeruginosa [15]) [µg/mL] | MRT [17] [h] | Vd [18] [L/kg] | MIC (Klebsiella pneumoniae [19]) [µg/mL] | MIC (Acinetobacter baumannii [20]) [µg/mL] | AUC(0-inf) [21] [ng·h/mL] | further results
[2H]C([2H])([2H])Nc1cc(F)cc2c1[nH]c1nc(Oc3cnc(C)nc3)nc(N3CC(=C(C)[C@@H](C)N)C3)c12 | 2 (≈ 4.43 µM) | 2 (≈ 4.43 µM) | 0.125 (≈ 0.277 µM) | 6.5 | 132 | 0.5 (≈ 1.11 µM) | 4 (≈ 8.86 µM) | 0.25 (≈ 0.554 µM) | 0.25 (≈ 0.554 µM) | 4 (≈ 8.86 µM) | 5.6 | 44.5 | 1 (≈ 2.21 µM) | 0.25 (≈ 0.554 µM) | 634 | half-life at 0.1 µM [1]: 2.98 h; CLH [6]: 11.7 mL/min/g; CLH [9]: 215 mL/min/g; Fh at 1 h, 0.1 µM [11]: 17.2%; Fh at 1 h, 0.1 µM [12]: 62.6%; half-life at 0.1 µM [16]: 9.8 min
CCNc1cc(F)cc2c1[nH]c1nc(Oc3cnc(C)nc3)nc(N3CC(=C(C)[C@@H](C)N)C3)c12 | > 64 | > 64 | 1 (≈ 2.16 µM) | 6.7 | 64.7 | 4 (≈ 8.65 µM) | > 64 | 1 (≈ 2.16 µM) | 2 (≈ 4.32 µM) | > 64 | 4.3 | 16.7 | > 8 | 2 (≈ 4.32 µM) | 1290 | –
